From ChEMBL document CHEMBL4732076, “Design, synthesis and bioevaluation of inhibitors targeting HSP90-CDC37 protein-protein interaction based on a hydrophobic core” (Eur J Med Chem, 2021)
Calls of active or inactive are those of the source. The calls are words filed in the database; no cut-off is given here.

Experiments:
Heat shock protein HSP90 [1] = molecular target: T1, Heat shock protein HSP90 (Homo sapiens, UniProt P07900+P08238); experiment: Binding affinity to recombinant human N-terminal truncated HSP90 (9 to 236 residues) expressed in Escherichia coli BL21 (DE3) assessed as on rate constant by biolayer interferometry assay
Heat shock protein HSP90 [2] = molecular target: T1, Heat shock protein HSP90; experiment: Binding affinity to recombinant human N-terminal truncated HSP90 (9 to 236 residues) expressed in Escherichia coli BL21 (DE3) assessed as off rate constant by biolayer interferometry assay
HCT-116 [3] = experiment: Antiproliferative activity against human HCT-116 cells assessed as reduction in cell viability incubated for 72 hrs by MTT assay; format: functional, cell-based
How it was run: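 HCT116 cells in RPMI 1640 with 10% FBS, 37 °C, 5% CO2. Seeded at 3000–5000 cells/well and left 24 h, then exposed to serial compound dilutions for 72 h. Proliferation read by MTT kit using the standard protocol.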

Heat shock protein HSP90 [4] = molecular target: T1, Heat shock protein HSP90; experiment: Binding affinity to recombinant human N-terminal truncated HSP90 (9 to 236 residues) expressed in Escherichia coli BL21 (DE3) assessed as dissociation rate constant by biolayer interferometry assay
Heat shock protein HSP90 [5] = molecular target: T1, Heat shock protein HSP90; experiment: Binding affinity to HSP90 in human HCT-116 cells assessed as increase in thermal stability at 5 uM incubated for 12 hrs at 35 to 65 degC by […]; format: cell-based
How it was run: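 HCT116 cells at ~90% confluence treated with 5 μM compound or DMSO for 12 h, then washed and resuspended in PBS. Aliquots heated 3 min across 35–65 °C, freeze-thawed three times in liquid nitrogen and centrifuged. Soluble HSP90 and CDC37 detected by Western blot. Three independent experiments.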

HCT-116 [6] = experiment: Inhibition of HSP90/CDC37 interaction in human HCT-116 cells for 12 hrs by immunoprecipitation based Western blot analysis; format: cell-based; conditions: dose 1-10 µM
How it was run: (§1)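 HCT116 cells at ~90% confluence given compound (0, 1, 5, 10 μM) or DMSO for 12 h. Lysed 1 h on ice in RIPA buffer (50 mM Tris, 150 mM NaCl, 1% NP-40, protease inhibitors, pH 7.4), then spun 15 min at 4 °C. HSP90 immunoprecipitated with protein A/G magnetic beads over 3 h. Beads washed five times; blots probed for HSP90, CDC37 and CDK4.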

HCT-116 [7] = experiment: Inhibition of HSP90/CDC37 interaction in human HCT-116 cells assessed as reduction in CDK4 expression at 1 to 10 uM incubated for 12 hrs by immunoprecipitation based Western blot analysis; format: cell-based; conditions: dose 1-10 µM; how it was run: as §1
HCT-116 [8] = experiment: Inhibition of HSP90/CDC37 interaction in human HCT-116 cells assessed as downregulation of CDK4 incubated for 12 hrs by Western blot analysis; format: cell-based; conditions: dose 1-10 µM
How it was run: (§2)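 HCT116 cells treated with 0, 1, 5 and 10 μM compound for 12 h. Whole-cell levels of HSP90, HSP70, CDC37, CDK4, CDK6, cyclin D1, p21 and p27 measured by Western blot, with β-actin as loading control. Three independent experiments.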

HCT-116 [9] = experiment: Inhibition of HSP90/CDC37 interaction in human HCT-116 cells assessed as downregulation of CDK6 incubated for 12 hrs by Western blot analysis; format: cell-based; conditions: dose 1-10 µM; how it was run: as §2
HCT-116 [10] = experiment: Induction of cell cycle arrest in human HCT-116 cells assessed as increase in accumulation at G0/G1 phase at 1 to 10 uM incubated for 24 hrs by propidium iodide staining based flow cytometric analysis; format: functional; conditions: dose 1-10 µM
How it was run: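 HCT116 cells exposed to 0, 1, 5 and 10 μM compound for 24 h. Fixed in 75% ethanol overnight at 4 °C, treated with RNase I (50 μg/mL) in PBS for 30 min at 37 °C, then stained with propidium iodide (50 μg/mL) for 15 min. Cell-cycle phases measured by flow cytometry.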

[11] = Toxicity in BALB/c mouse xenografted with human HCT-116 cells assessed as effect on body weight at 10 to 20 mg/kg, po administered and observed for 37 days; format: organism-based; conditions: in vivo, 888 h, dose 10-20 mg/kg, time 37 day
How it was run: (§3)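 HCT116 cells (1×10^7) mixed 3:1 with Matrigel and injected into the flank of 6-week-old BALB/c nude mice, randomized into groups. Dosing started at mean tumor volume 125 mm³: daily oral doses of 10 or 20 mg/kg in 0.9% saline with 5% DMSO, for 37 days. Tumor volume measured daily by calipers as length×width²/2; body weight recorded every 1–4 days. n = 6, mean ± SD.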

HCT-116 [12] = experiment: Antitumor activity against human HCT-116 cells xenografted in BALB/c mouse assessed as reduction in tumor volume administered orally for 37 days and measured on day 37; format: functional; conditions: dose 10-20 mg/kg, time 37.0 day; how it was run: as §3
HCT-116 [13] = experiment: Antitumor activity against human HCT-116 cells xenografted in BALB/c mouse assessed as reduction in tumor at 10 to 20 mg/kg, po administered for 37 days and measured on day 37 by H and E staining based immunohistochemistry analysis; format: functional, organism-based; conditions: dose 10-20 mg/kg, time 37.0 day
Mus musculus [14] = experiment: In vivo inhibition of HSP90/[…] interaction in BALB/c mouse xenografted with human HCT-116 cells assessed as reduction in CDK4 level administered orally for 37 days and measured on day 37 by […] immunohistochemistry analysis; format: functional, organism-based; conditions: dose 10-20 mg/kg, time 37.0 day
HCT-116 [15] = experiment: Inhibition of HSP90/CDC37 interaction in human HCT-116 cells assessed as upregulation of p21/p27 at 1 to 10 uM incubated for 12 hrs by Western blot analysis; conditions: dose 1-10 µM
HCT-116 [16] = experiment: Inhibition of HSP90/CDC37 interaction in human HCT-116 cells assessed as downregulation of HSP70 at 1 to 10 uM incubated for 12 hrs by Western blot analysis; conditions: dose 1-10 µM
HCT-116 [17] = experiment: Inhibition of HSP90/CDC37 interaction in human HCT-116 cells assessed as downregulation of Cyclin D1 at 1 to 10 uM incubated for 12 hrs by Western blot analysis; conditions: dose 1-10 µM
[18] = Toxicity in BALB/c mouse xenografted with human HCT-116 cells assessed as effect on body weight at 20 mg/kg, po administered and observed for 37 days; format: organism-based; conditions: in vivo, 888 h, time 37 day; how it was run: as §3
HCT-116 [19] = experiment: Antitumor activity against human HCT-116 cells xenografted in BALB/c mouse assessed as reduction in tumor volume at 20 mg/kg, po administered for 37 days and measured on day 37; format: functional, organism-based; conditions: time 37.0 day; how it was run: as §3
Mus musculus [20] = experiment: In vivo inhibition of HSP90/[…] interaction in BALB/c mouse xenografted with human HCT-116 cells assessed as reduction in CDK4 level at 20 mg/kg, po administered for 37 days and measured on day 37 by […] immunohistochemistry analysis; format: functional, organism-based; conditions: time 37.0 day
Heat shock protein HSP90 [21] = molecular target: T1, Heat shock protein HSP90; experiment: Inhibition of HSP90 (unknown origin) at 100 uM measured after 1.5 hrs in presence of ATP by spectrophotometry relative to control; format: protein assay
[22] = Homo sapiens, HCT-116, 72 h, read-out: IC50

| K (Heat shock protein HSP90 [1]) | K (Heat shock protein HSP90 [2]) | IC50 (HCT-116 [3]; [22]) | Kd (Heat shock protein HSP90 [4]) | Structure (SMILES) | further results |
| --- | --- | --- | --- | --- | --- |
| inactive | inactive | > 20 µM | – | O=S(=O)(Nc1ccc(Nc2ccnc(N3CCNCC3)n2)cc1)c1ccc(Oc2ccccc2)cc1 | – |
| 3.17 10^3(1/Ms) | 0.0366 s⁻¹ | 19.3 µM | 11.5 µM | CCCc1ccc(S(=O)(=O)Nc2ccc(Nc3ccnc(N4CCNCC4)n3)cc2)cc1.Cl | – |
| – | – | 16.7 µM | > 100 µM | CCCCCc1ccc(S(=O)(=O)Nc2ccc(Nc3ccnc(N4CCNCC4)n3)cc2)cc1.Cl | – |
| inactive | inactive | 7.05 µM | – | O=S(=O)(Nc1ccc(Nc2ccnc(N3CCNCC3)n2)cc1)c1ccc(OCc2ccccc2)cc1 | – |
| 3.54 10^4/Ms | 0.337 s⁻¹ | 13.4 µM | 9.52 µM | Cl.O=S(=O)(Nc1ccc(Nc2ccnc(N3CCNCC3)n2)cc1)c1ccc2c(c1)CCC2 | – |
| inactive | inactive | – | – | Cl.Cn1cnc(S(=O)(=O)Nc2ccc(Nc3ccnc(N4CCNCC4)n3)cc2)c1 | IC50 (HCT-116 [3]; hct-116): Not Active |
| inactive | inactive | > 20 µM | – | Cc1ccc(S(=O)(=O)Nc2ccc(Nc3ccnc(N4CCNCC4)n3)cc2)cc1 | – |
| inactive | inactive | 11.1 µM | – | O=S(=O)(Nc1ccc(Nc2ccnc(N3CCNCC3)n2)cc1)c1ccc(Cl)cc1 | – |
| inactive | inactive | > 20 µM | – | O=S(=O)(Nc1ccc(Nc2ccnc(N3CCNCC3)n2)cc1)c1ccc(OC(F)(F)F)cc1 | – |
| inactive | inactive | > 20 µM | – | O=S(=O)(Nc1ccc(Nc2ccnc(N3CCNCC3)n2)cc1)c1cccs1 | – |
| inactive | inactive | > 20 µM | – | CCc1ccc(S(=O)(=O)Nc2ccc(Nc3ccnc(N4CCNCC4)n3)cc2)cc1 | – |
| 6.1 10^3(1/Ms) | 0.112 s⁻¹ | 13.7 µM | 18.4 µM | Cl.O=S(=O)(Nc1ccc(Nc2ccnc(N3CCNCC3)n2)cc1)c1ccc(-c2ccccc2)cc1 | – |
| 3.55 10^4/Ms | 0.182 s⁻¹ | 16.4 µM | 5.13 µM | CCOC(=O)c1ccc(S(=O)(=O)Nc2ccc(Nc3ccnc(N4CCNCC4)n3)cc2)cc1.Cl | – |
| – | – | > 20 µM | > 100 µM | CC(C)c1ccc(S(=O)(=O)Nc2ccc(Nc3ccnc(N4CCNCC4)n3)cc2)cc1.Cl | – |
| 2.03 10^4/Ms | 0.112 s⁻¹ | 6.34 µM | 5.52 µM | Cc1c(C)c(S(=O)(=O)Nc2ccc(Nc3ccnc(N4CCNCC4)n3)cc2)c(C)c2c1OC(C)(C)C2.Cl | Activity (Heat shock protein HSP90 [5]): Active; inhibition (HCT-116 [6]): Dose-dependent effect; inhibition (HCT-116 [7]): Active; inhibition (HCT-116 [8]): Dose-dependent effect; inhibition (HCT-116 [9]): Dose-dependent effect; Activity (HCT-116 [10]): Active; Activity [11]: Non-Toxic; Activity (HCT-116 [12]): Dose-dependent effect; Activity (HCT-116 [13]): Active; inhibition (Mus musculus [14]): Dose-dependent effect; inhibition (HCT-116 [15]): Active; inhibition (HCT-116 [16]): inactive; inhibition (HCT-116 [17]): Active |
| inactive | inactive | > 20 µM | – | CC(C)c1cc(C(C)C)c(S(=O)(=O)Nc2ccc(Nc3ccnc(N4CCNCC4)n3)cc2)c(C(C)C)c1 | – |
| inactive | inactive | > 20 µM | – | N#Cc1ccc(S(=O)(=O)Nc2ccc(Nc3ccnc(N4CCNCC4)n3)cc2)cc1 | – |
| – | – | – | – | Cc1cc(C)c(S(=O)(=O)N(CC(=O)O)c2ccc(Nc3ccnc(N4CCNCC4)n3)cc2)c(C)c1 | Activity [18]: Non-Toxic; Activity (HCT-116 [19]): Active; inhibition (Mus musculus [20]): Active |
| inactive | inactive | 1.35 µM | – | O=S(=O)(Nc1ccc(Nc2ccnc(N3CCNCC3)n2)cc1)c1ccc(Br)cc1 | – |
| – | – | > 50 µM | >= 20 uM | COc1cc(S(=O)(=O)Nc2ccc(Nc3ccnc(N4CCNCC4)n3)cc2)c(C)cc1C.Cl | inhibition (Heat shock protein HSP90 [21]): 56% |
| 1.04 10^4/Ms | 0.121 s⁻¹ | 7.5 µM | 11.6 µM | CCCCc1ccc(S(=O)(=O)Nc2ccc(Nc3ccnc(N4CCNCC4)n3)cc2)cc1.Cl | – |
| 3.02 10^3(1/Ms) | 0.0321 s⁻¹ | 5.82 µM | 10.6 µM | Cl.O=S(=O)(Nc1ccc(Nc2ccnc(N3CCNCC3)n2)cc1)c1ccc2c(c1)CCO2 | – |
| inactive | inactive | > 20 µM | – | O=S(=O)(Nc1ccc(Nc2ccnc(N3CCNCC3)n2)cc1)c1ccc(F)cc1 | – |
